Several values for one entry are separate records, joined by “and”; a condition that tells them apart may be missing. Identical values can stand only once.
Experiments:
[1] = target: GABA-A receptor; anion channel; assay: Inhibitory activity at GABA A receptor, measured by the ability to displace [3H]zolpidem from GABA A receptor in rat brain; format: tissue-based
[2] = target: GABA-A receptor; anion channel; assay: Inhibitory activity at GABA A receptor, measured by the ability to displace [3H]GABA from GABA A receptor in rat brain; format: tissue-based
[3] = tested on: Rattus norvegicus; assay: Tested for antineophobic activity using the elevated plus maze test administered at 78 umol/kg perorally in rats; format: functional
[4] = Inhibitory activity at GABA B receptor, measured by the ability to displace [3H]baclofen from GABA B receptor in rat brain; format: tissue-based
[5] = target: T1, Gastrin/cholecystokinin type B receptor (Rattus norvegicus, UniProt P30553); assay: Inhibitory activity by measuring its ability to displace [3H]L-365260 from cholecystokinin receptor in rat brain; format: tissue-based
T1 sequence (P30553 whole entry): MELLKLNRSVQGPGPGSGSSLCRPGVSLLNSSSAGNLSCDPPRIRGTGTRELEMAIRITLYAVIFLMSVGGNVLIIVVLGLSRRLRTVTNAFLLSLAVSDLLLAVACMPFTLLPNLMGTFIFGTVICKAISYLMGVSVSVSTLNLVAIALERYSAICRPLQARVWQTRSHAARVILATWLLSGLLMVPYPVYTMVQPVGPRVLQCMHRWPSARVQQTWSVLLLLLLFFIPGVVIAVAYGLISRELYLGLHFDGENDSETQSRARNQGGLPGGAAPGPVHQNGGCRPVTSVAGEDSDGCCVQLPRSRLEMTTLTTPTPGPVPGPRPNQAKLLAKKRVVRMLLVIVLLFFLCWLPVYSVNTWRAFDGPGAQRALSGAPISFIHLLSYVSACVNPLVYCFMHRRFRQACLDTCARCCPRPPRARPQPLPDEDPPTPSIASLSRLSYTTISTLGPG

[6] = target: Adrenergic receptor alpha; assay: Inhibitory activity by measuring its ability to displace [3H]clonidine from alpha-adrenergic receptor in rat brain; format: tissue-based
[7] = target: Cannabinoid receptor 1 (Rattus norvegicus, UniProt P20272); assay: Inhibitory activity, measured by displacement [3H]CP-55940 from cannabinoid receptor (CB1) in rat brain; format: tissue-based
Cannabinoid receptor 1, sequence (P20272 whole entry): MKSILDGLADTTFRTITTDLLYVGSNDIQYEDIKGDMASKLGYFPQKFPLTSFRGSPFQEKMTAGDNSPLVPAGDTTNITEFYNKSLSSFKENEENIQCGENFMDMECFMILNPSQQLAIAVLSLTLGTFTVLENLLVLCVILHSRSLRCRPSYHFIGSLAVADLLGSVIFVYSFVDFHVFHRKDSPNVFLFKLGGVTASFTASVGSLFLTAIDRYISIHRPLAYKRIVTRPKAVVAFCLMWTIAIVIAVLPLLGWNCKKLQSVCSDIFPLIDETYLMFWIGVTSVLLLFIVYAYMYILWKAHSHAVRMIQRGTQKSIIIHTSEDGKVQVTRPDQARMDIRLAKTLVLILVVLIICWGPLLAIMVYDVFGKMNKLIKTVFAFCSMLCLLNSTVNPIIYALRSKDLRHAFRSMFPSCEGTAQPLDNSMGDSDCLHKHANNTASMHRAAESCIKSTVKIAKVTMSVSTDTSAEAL

[8] = Tested for inhibitory activity by measuring its ability to displace [3H]AMPA from glutamate (non-NMDA) receptor in rat brain; format: tissue-based
[9] = target: GABA-A receptor; anion channel; assay: Inhibitory activity at GABA A receptor, measured by the ability to displace [3H]flumazenil from GABA A receptor in rat brain; format: tissue-based
[10] = target: Translocator protein (Rattus norvegicus, UniProt P16257); assay: Binding affinity against mitochondrial DBI complex (peripheral benzodiazepine receptor) using primary cultures of glial cells
Translocator protein, sequence (P16257 whole entry, looked up): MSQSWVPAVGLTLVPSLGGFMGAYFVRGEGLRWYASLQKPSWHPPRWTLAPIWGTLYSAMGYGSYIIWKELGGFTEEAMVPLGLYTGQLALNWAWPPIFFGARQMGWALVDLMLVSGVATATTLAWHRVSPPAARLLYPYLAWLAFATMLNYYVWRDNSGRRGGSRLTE
In short: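 Glia from cerebella of 8-day-old Sprague–Dawley rat pups, trypsin-dissociated and grown 14 days (~95% astroglia). Cells lysed in 50 mM Hepes pH 7.4, 4 μg protein per tube. Incubated with [3H]4'-chlorodiazepam and competitor for 90 min at 4 °C, then filtered. Nonspecific binding defined with 10 μM 4'-chlorodiazepam. Triplicate competition curves; IC50 by nonlinear regression, converted to Ki (Bylund–Yamamura).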

[11] = Inhibitory activity by measuring its ability to displace [3H]spiperone from dopamine or serotonin 5-HT-1 receptors in rat brain; format: tissue-based
[12] = Inhibitory activity by measuring its ability to displace [3H]glycine from glycine receptor in rat brain; format: tissue-based
[13] = target: GABA-A receptor; anion channel; assay: Inhibitory activity at GABA A receptor, measured by the ability to displace [35S]TBPS from GABA A receptor in rat brain; format: tissue-based
[14] = target: Adrenergic receptor alpha; assay: Inhibitory activity by measuring its ability to displace [3H]WB-4101 from alpha-adrenergic receptor in rat brain; format: tissue-based
[15] = target: Adrenergic receptor beta (Rattus norvegicus, UniProt P18090+P10608+P26255); assay: Inhibitory activity by measuring its ability to displace [125I]pindolol from beta-adrenergic receptor in rat brain; format: tissue-based
[16] = target: Glutamate NMDA receptor; assay: Inhibitory activity by measuring its ability to displace [3H]-MK-801 from glutamate(NMDA) receptor in rat brain; format: tissue-based
[17] = target: Serotonin 2 (5-HT2) receptor (Rattus norvegicus); assay: Inhibitory activity by measuring its ability to displace [3H]ketanserin from serotonin receptor in rat brain
[18] = target: T2, Opioid receptor (Rattus norvegicus, UniProt P33533+P34975+P33535); assay: Inhibition of [3H]naxolone binding to opiate receptors in rat brain; format: tissue-based
[19] = tested on: Rattus norvegicus; assay: Tested for antineophobic activity using the elevated plus maze test administered at 40 umol/kg perorally in rats; format: functional
[20] = target: Sigma receptor (Rattus norvegicus); assay: Tested for inhibitory activity by measuring its ability to displace [3H]3-PPP from sigma receptor in rat brain
[21] = tested on: Rattus norvegicus; assay: Tested for antineophobic activity using the elevated plus maze test administered at 57 umol/kg perorally in rats; format: functional
[22] = tested on: Rattus norvegicus; assay: Tested for antineophobic activity administered at 225 umol/kg perorally in adrenalectomized/castrated rats; format: functional
In short: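 Rats of 175–200 g were adrenalectomized and castrated 3 days before the elevated plus maze. Drug was suspended in 1% DMSO/H2O and given by oral gavage 1 h before the test. […] was scored; n = 10 rats, mean ± SEM.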

[23] = target: T2, Opioid receptor; assay: Displacement of [3H]naxolone from opiate receptor of rat brain
[24] = tested on: Rattus norvegicus; assay: Tested for antineophobic activity using the elevated plus maze test administered at 71 umol/kg perorally in rats; format: functional
[25] = tested on: Rattus norvegicus; assay: Tested for antineophobic activity using the elevated plus maze test administered at 51 umol/kg perorally in rats; format: functional
[26] = target: Adrenergic receptor alpha; assay: Displacement of [3H]clonidine from alpha-adrenergic receptor in rat brain; format: tissue-based
[27] = tested on: Rattus norvegicus; assay: Tested for antineophobic activity using the elevated plus maze test administered at 53 umol/kg perorally in rats; format: functional
[28] = tested on: Rattus norvegicus; assay: Tested for antineophobic activity using the elevated plus maze test administered at 55 umol/kg perorally in rats; format: functional

O=C(Cc1c(-c2ccccc2)[nH]c2ccccc12)N1CCCCC1
5.7%: Time [3]
> 1 µM: IC50 [1] | IC50 [2] | IC50 [4] | IC50 [5] | IC50 [6] | IC50 [7] | IC50 [8] | IC50 [9] | IC50 [11] | IC50 [12] | IC50 [13] | IC50 [14] | IC50 [15] | IC50 [16]
0.35 µM: Ki [10]
2.3: No. of entries [3]

CCCCN(CCCC)C(=O)Cc1c(-c2ccc(F)cc2)[nH]c2ccccc12
8%: Time [19]
3.6: No. of entries [19]
> 1 µM: IC50 [1] | IC50 [2] | IC50 [17] | IC50 [18] | IC50 [4] | IC50 [5] | IC50 [6] | IC50 [7] | IC50 [8] | IC50 [9] | IC50 [11] | IC50 [12] | IC50 [20] | IC50 [13] | IC50 [14] | IC50 [15] | IC50 [16]
0.045 µM: Ki [10]

CCCCCCN(CCCCCC)C(=O)Cc1c(-c2ccc(F)cc2)[nH]c2ccccc12
> 1 µM: IC50 [1] | IC50 [2] | IC50 [4] | IC50 [5] | IC50 [6] | IC50 [7] | IC50 [8] | IC50 [9] | IC50 [11] | IC50 [12] | IC50 [13] | IC50 [14] | IC50 [15] | IC50 [16]
22 s and 25 s: Time spent [22]
2.1: No. of entries [21]
4.9 and 5.5: No. of entries [22]
0.0044 µM: Ki [10]
4.5%: Time [21]

CCCN(CCC)C(=O)Cc1c(-c2ccc(F)cc2)[nH]c2ccccc12
0.1 µM: Ki [10]
> 1 µM: IC50 [1] | IC50 [2] | IC50 [17] | IC50 [4] | IC50 [5] | IC50 [6] | IC50 [7] | IC50 [8] | IC50 [9] | IC50 [23] | IC50 [11] | IC50 [12] | IC50 [20] | IC50 [13] | IC50 [14] | IC50 [15] | IC50 [16]

CCCCCCNC(=O)Cc1c(-c2ccc(F)cc2)[nH]c2ccccc12
1.6%: Time [24]
> 1 µM: IC50 [1] | IC50 [2] | IC50 [17] | IC50 [18] | IC50 [4] | IC50 [5] | IC50 [6] | IC50 [7] | IC50 [8] | IC50 [9] | IC50 [11] | IC50 [12] | IC50 [20] | IC50 [13] | IC50 [14] | IC50 [15] | IC50 [16]
0.323 µM: Ki [10]
0.6: No. of entries [24]

CCCCCCN(CCCCCC)C(=O)Cc1c(-c2ccc(Cl)cc2)[nH]c2ccc(Cl)cc12
> 1 µM: IC50 [1] | IC50 [2] | IC50 [17] | IC50 [18] | IC50 [4] | IC50 [5] | IC50 [6] | IC50 [7] | IC50 [8] | IC50 [9] | IC50 [11] | IC50 [12] | IC50 [20] | IC50 [13] | IC50 [14] | IC50 [15] | IC50 [16]
5.3%: Time [25]
0.0036 µM: Ki [10]
2.3: No. of entries [25]

CCCCCCN(CCCCCC)C(=O)Cc1c(-c2ccc(F)cc2)[nH]c2ccc(Cl)cc12
> 1 µM: IC50 [1] | IC50 [2] | IC50 [26] | IC50 [17] | IC50 [18] | IC50 [4] | IC50 [5] | IC50 [7] | IC50 [8] | IC50 [9] | IC50 [11] | IC50 [12] | IC50 [20] | IC50 [13] | IC50 [14] | IC50 [15] | IC50 [16]
0.0023 µM: Ki [10]
0.4%: Time [27]
0.4: No. of entries [27]

CCCCCCN(CCCCCC)C(=O)Cc1c(-c2ccccc2)[nH]c2ccc(Cl)cc12
2.3: No. of entries [28]
> 1 µM: IC50 [1] | IC50 [2] | IC50 [4] | IC50 [5] | IC50 [6] | IC50 [7] | IC50 [8] | IC50 [9] | IC50 [11] | IC50 [12] | IC50 [13] | IC50 [14] | IC50 [15] | IC50 [16]
0.0041 µM: Ki [10]
4.3%: Time [28]
